Results as given in ChEMBL document CHEMBL1133100, “Design and synthesis of Cyclopenta[g]quinazoline-based antifolates as inhibitors of thymidylate synthase and potential antitumor agents(,)” (J Med Chem, 2000).

What follows are compounds tested on L1210 (assay: Compound was tested for the inhibition of L1210: 1565 cell growth in mouse; value given as 1.2, 1.6). Details: not given.
Assay type: functional, cell-based
In the case of C#CCN(c1ccc(C(=O)N[C@@H](CCC(=O)N[C@H](C)c2nnn[nH]2)C(=O)O)cc1)C1CCc2cc3nc(C)[nH]c(=O)c3cc21 (some centres not stated), the IC50 is reported as 1.6 µM.

These compounds were tested against T1, Thymidylate synthase (Mus musculus, UniProt P07607) (assay: Compound was tested for the binding affinity against thymidylate synthase from L1210 mouse leukemia cells; value given as 2.4,1.8). Details: read-out: Ki app.
T1 sequence (P07607 whole entry): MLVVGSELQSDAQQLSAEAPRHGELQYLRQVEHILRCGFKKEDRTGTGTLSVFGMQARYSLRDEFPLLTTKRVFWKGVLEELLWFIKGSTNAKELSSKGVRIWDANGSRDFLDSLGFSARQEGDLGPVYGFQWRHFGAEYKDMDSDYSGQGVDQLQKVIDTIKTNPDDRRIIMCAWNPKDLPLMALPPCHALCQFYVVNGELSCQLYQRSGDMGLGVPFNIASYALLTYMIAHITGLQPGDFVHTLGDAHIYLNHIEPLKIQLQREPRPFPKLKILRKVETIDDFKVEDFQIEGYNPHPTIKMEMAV
Assay type: cell-based
Outline: (§1)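 Enzyme source was partially purified thymidylate synthase from L1210 mouse leukemia cells that overproduce TS through TS gene amplification. Apparent Ki was determined alongside the control CB3717 in each experiment. The test Kiapp/CB3717 Kiapp ratio was multiplied by the mean CB3717 Kiapp across experiments to allow comparison between experiments.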
With C#CCN(c1ccc(C(=O)N[C@@H](CCc2nnnn2CC(=O)O)C(=O)O)cc1)C1CCc2cc3nc(C)nc(O)c3cc21 (some centres not stated) the Ki was 0.0024 µM.

What follows are compounds tested on L1210 (assay: Compound was tested for the inhibition of L1210 cell growth in mouse.). Details: not given.
Assay type: functional, cell-based
Work on C#CCN(c1ccc(C(=O)N[C@@H](CCC(=O)N[C@H](CCC(=O)O)C(=O)O)C(=O)O)cc1)C1CCc2cc3nc(C)nc(O)c3cc21 (some centres not stated) yielded an IC50 of 0.3 µM.
C#CCN(c1ccc(C(=O)N[C@@H](CCc2nnnn2CC(=O)N[C@H](C)C(=O)O)C(=O)O)cc1)C1CCc2cc3nc(C)nc(O)c3cc21 (some centres not stated) gave an IC50 of 19 µM.
For C#CCN(Cc1cc2c(O)nc(C)nc2cc1C)c1ccc(C(=O)N[C@@H](CCC(=O)N[C@H](CCC(=O)O)C(=O)O)C(=O)O)cc1, the IC50 was 0.22 µM.
C#CCN(c1ccc(C(=O)N[C@@H](CCc2nnnn2CCCC(=O)O)C(=O)O)cc1)C1CCc2cc3nc(C)nc(O)c3cc21 (some centres not stated) gave an IC50 of 2.7 µM.
C#CCN(c1ccc(C(=O)N[C@@H](CCCS(=O)(=O)c2nnc[nH]2)C(=O)O)cc1)C1CCc2cc3nc(C)[nH]c(=O)c3cc21 (some centres not stated) gave an IC50 of 0.49 µM.
Compound C#CCN(c1ccc(C(=O)N[C@@H](CCC(=O)N[C@H](C)C(=O)NS(=O)(=O)c2ccccc2)C(=O)O)cc1)C1CCc2cc3nc(C)nc(O)c3cc21 (some centres not stated) has an IC50 of 1.9 µM.
Compound C#CCN(c1ccc(C(=O)N[C@@H](CCC(=O)N[C@H](CCC)c2nnn[nH]2)C(=O)O)cc1)C1CCc2cc3nc(C)[nH]c(=O)c3cc21 (some centres not stated) has an IC50 of 0.44 µM.
C#CCN(c1ccc(C(=O)N[C@@H](CCC(=O)N[C@H](C)C(=O)O)C(=O)O)cc1)C1CCc2cc3nc(C)nc(O)c3cc21 (some centres not stated) was tested, and the IC50 was 0.42 µM.
Compound C#CCN(c1ccc(C(=O)N[C@@H](CCC(=O)N[C@H](C)c2nnn[nH]2)C(=O)O)cc1)C1CCc2cc3nc(C)[nH]c(=O)c3cc21 (some centres not stated) has an IC50 of 0.64 µM.
C#CCN(c1ccc(C(=O)N[C@@H](CCc2nnn(CC(=O)O)n2)C(=O)O)cc1)C1CCc2cc3nc(C)nc(O)c3cc21 (some centres not stated) showed an IC50 of 0.18 µM.
In the case of C#CCN(c1ccc(C(=O)N[C@@H](CCC(=O)N[C@H](CCC(=O)O)c2nnn[nH]2)C(=O)O)cc1)C1CCc2cc3nc(C)[nH]c(=O)c3cc21 (some centres not stated), the IC50 is reported as 1.5 µM.

What follows are compounds tested on L1210 (assay: Compound was tested for the inhibition of L1210:1565 cell growth in mouse; value given as 3.5,4.1). Details: not given.
Assay type: functional, cell-based
C#CCN(c1ccc(C(=O)N[C@@H](CCc2nnnn2CC(=O)O)C(=O)O)cc1)C1CCc2cc3nc(C)nc(O)c3cc21 (some centres not stated) gave an IC50 of 4.1 µM.

Each compound was assayed against T1, Thymidylate synthase (assay: Compound was tested for the binding affinity against thymidylate synthase from L1210 mouse leukemia cells; value given as 0.9, 2.0). Details: read-out: Ki app.
Assay type: cell-based
Outline: as §1
C#CCN(c1ccc(C(=O)N[C@@H](CCc2nnnn2CCCC(=O)O)C(=O)O)cc1)C1CCc2cc3nc(C)nc(O)c3cc21 (some centres not stated) gave a Ki of 0.002 µM.

Each compound was assayed on L1210 (assay: Compound was tested for the inhibition of L1210: 1565 cell growth in mouse; value given as 3.6, 2.7). Details: not given.
Assay type: functional, cell-based
C#CCN(c1ccc(C(=O)N[C@@H](CCC(=O)N[C@H](CCC)c2nnn[nH]2)C(=O)O)cc1)C1CCc2cc3nc(C)[nH]c(=O)c3cc21 (some centres not stated) gave an IC50 of 3.6 µM.

These compounds were tested on L1210 (assay: Compound was tested for the inhibition of L1210 cell growth in mouse; value given as 7.2, 7.2). Details: not given.
Assay type: functional, cell-based
C#CCN(c1ccc(C(=O)N[C@@H](CCC(=O)N[C@@H](CCc2nnnn2CC(=O)O)C(=O)O)C(=O)O)cc1)C1CCc2cc3nc(C)nc(O)c3cc21 (some centres not stated) showed an IC50 of 7.2 µM.

The compounds below were run on L1210 (assay: Compound was tested for the inhibition of L1210 cell growth in mouse; value given as 1.7,2.0). Details: not given.
Assay type: functional, cell-based
In the case of C#CCN(c1ccc(C(=O)N[C@@H](CCc2nnnn2CC(=O)O)C(=O)O)cc1)C1CCc2cc3nc(C)nc(O)c3cc21 (some centres not stated), the IC50 is reported as 2 µM.

Each compound was assayed on L1210 (assay: Compound was tested for the inhibition of L1210 cell growth in mouse; Value was given as 2.3,1.8.). Details: not given.
Assay type: functional, cell-based
For C#CCN(c1ccc(C(=O)N[C@@H](CCC(=O)N(C)[C@H](CCC(=O)O)C(=O)O)C(=O)O)cc1)C1CCc2cc3nc(C)nc(O)c3cc21 (some centres not stated), the IC50 was 2.3 µM.

The compounds below were run on L1210 (assay: Compound was tested for the inhibition of L1210: 1565 cell growth in mouse; value given as 3.9, 3.0). Details: not given.
Assay type: functional, cell-based
C#CCN(c1ccc(C(=O)N[C@@H](CCC(=O)N[C@@H](CCc2nnnn2CC(=O)O)C(=O)O)C(=O)O)cc1)C1CCc2cc3nc(C)nc(O)c3cc21 (some centres not stated) was tested, and the IC50 was 3.9 µM.

The compounds below were run against T1, Thymidylate synthase (assay: Binding affinity against thymidylate synthase from L1210 mouse leukemia cells). Details: read-out: Ki app.
Assay type: cell-based
Outline: as §1
C#CCN(c1ccc(C(=O)N[C@@H](CCC(=O)N[C@H](CCC(=O)O)C(=O)O)C(=O)O)cc1)C1CCc2cc3nc(C)nc(O)c3cc21 (some centres not stated) was tested, and the Ki was 0.00042 µM.
C#CCN(c1ccc(C(=O)N[C@@H](CCc2nnnn2CC(=O)N[C@H](C)C(=O)O)C(=O)O)cc1)C1CCc2cc3nc(C)nc(O)c3cc21 (some centres not stated) was tested, and the Ki was 0.0022 µM.
For C#CCN(c1ccc(C(=O)N[C@@H](CCC(=O)N[C@@H](CCc2nnnn2CC(=O)O)C(=O)O)C(=O)O)cc1)C1CCc2cc3nc(C)nc(O)c3cc21 (some centres not stated), the Ki was 0.00026 µM.
For C#CCN(Cc1cc2c(O)nc(C)nc2cc1C)c1ccc(C(=O)N[C@@H](CCC(=O)N[C@H](CCC(=O)O)C(=O)O)C(=O)O)cc1, the Ki was 0.002 µM.
C#CCN(c1ccc(C(=O)N[C@@H](CCC(=O)N(C)[C@H](CCC(=O)O)C(=O)O)C(=O)O)cc1)C1CCc2cc3nc(C)nc(O)c3cc21 (some centres not stated) showed a Ki of 0.00078 µM.
With C#CCN(c1ccc(C(=O)N[C@@H](CCCS(=O)(=O)c2nnc[nH]2)C(=O)O)cc1)C1CCc2cc3nc(C)[nH]c(=O)c3cc21 (some centres not stated) the Ki was 0.00078 µM.
C#CCN(c1ccc(C(=O)N[C@@H](CCC(=O)N[C@H](C)C(=O)NS(=O)(=O)c2ccccc2)C(=O)O)cc1)C1CCc2cc3nc(C)nc(O)c3cc21 (some centres not stated) showed a Ki of 0.0024 µM.
With C#CCN(c1ccc(C(=O)N[C@@H](CCC(=O)N[C@H](CCC)c2nnn[nH]2)C(=O)O)cc1)C1CCc2cc3nc(C)[nH]c(=O)c3cc21 (some centres not stated) the Ki was 0.0026 µM.
C#CCN(c1ccc(C(=O)N[C@@H](CCC(=O)N[C@H](C)C(=O)O)C(=O)O)cc1)C1CCc2cc3nc(C)nc(O)c3cc21 (some centres not stated) was tested, and the Ki was 0.0011 µM.
In the case of C#CCN(c1ccc(C(=O)N[C@@H](CCC(=O)N[C@H](C)c2nnn[nH]2)C(=O)O)cc1)C1CCc2cc3nc(C)[nH]c(=O)c3cc21 (some centres not stated), the Ki is reported as 0.0022 µM.
Compound C#CCN(c1ccc(C(=O)N[C@@H](CCc2nnn(CC(=O)O)n2)C(=O)O)cc1)C1CCc2cc3nc(C)nc(O)c3cc21 (some centres not stated) has a Ki of 0.0017 µM.
In the case of C#CCN(c1ccc(C(=O)N[C@@H](CCC(=O)N[C@H](CCC(=O)O)c2nnn[nH]2)C(=O)O)cc1)C1CCc2cc3nc(C)[nH]c(=O)c3cc21 (some centres not stated), the Ki is reported as 0.0002 µM.

Each compound was assayed on L1210 (assay: Compound was tested for the inhibition of L1210: 1565 cell growth in mouse; Value given as 1.3,0.84). Details: not given.
Assay type: functional, cell-based
C#CCN(c1ccc(C(=O)N[C@@H](CCc2nnn(CC(=O)O)n2)C(=O)O)cc1)C1CCc2cc3nc(C)nc(O)c3cc21 (some centres not stated) was tested, and the IC50 was 1.3 µM.

These compounds were tested on L1210 (assay: Compound was tested for the inhibition of L1210: 1565 cell growth in mouse.). Details: not given.
Assay type: functional, cell-based
C#CCN(c1ccc(C(=O)N[C@@H](CCC(=O)N[C@H](CCC(=O)O)C(=O)O)C(=O)O)cc1)C1CCc2cc3nc(C)nc(O)c3cc21 (some centres not stated) showed an IC50 of 2.2 µM.
In the case of C#CCN(c1ccc(C(=O)N[C@@H](CCc2nnnn2CC(=O)N[C@H](C)C(=O)O)C(=O)O)cc1)C1CCc2cc3nc(C)nc(O)c3cc21 (some centres not stated), the IC50 is reported as 13 µM.
C#CCN(Cc1cc2c(O)nc(C)nc2cc1C)c1ccc(C(=O)N[C@@H](CCC(=O)N[C@H](CCC(=O)O)C(=O)O)C(=O)O)cc1 gave an IC50 of 14 µM.
C#CCN(c1ccc(C(=O)N[C@@H](CCc2nnnn2CCCC(=O)O)C(=O)O)cc1)C1CCc2cc3nc(C)nc(O)c3cc21 (some centres not stated) showed an IC50 of 2.3 µM.
For C#CCN(c1ccc(C(=O)N[C@@H](CCC(=O)N(C)[C@H](CCC(=O)O)C(=O)O)C(=O)O)cc1)C1CCc2cc3nc(C)nc(O)c3cc21 (some centres not stated), the IC50 was 4.4 µM.
In the case of C#CCN(c1ccc(C(=O)N[C@@H](CCCS(=O)(=O)c2nnc[nH]2)C(=O)O)cc1)C1CCc2cc3nc(C)[nH]c(=O)c3cc21 (some centres not stated), the IC50 is reported as 0.68 µM.
C#CCN(c1ccc(C(=O)N[C@@H](CCC(=O)N[C@H](C)C(=O)O)C(=O)O)cc1)C1CCc2cc3nc(C)nc(O)c3cc21 (some centres not stated) was tested, and the IC50 was 1.4 µM.
C#CCN(c1ccc(C(=O)N[C@@H](CCC(=O)N[C@H](CCC(=O)O)c2nnn[nH]2)C(=O)O)cc1)C1CCc2cc3nc(C)[nH]c(=O)c3cc21 (some centres not stated) gave an IC50 of 1.3 µM.

Each compound was assayed on L1210 (assay: Compound was tested for the inhibition of L1210: 1565 cell growth in mouse; value given as 8.2, 7.8). Details: not given.
Assay type: functional, cell-based
Work on C#CCN(c1ccc(C(=O)N[C@@H](CCC(=O)N[C@H](C)C(=O)NS(=O)(=O)c2ccccc2)C(=O)O)cc1)C1CCc2cc3nc(C)nc(O)c3cc21 (some centres not stated) yielded an IC50 of 8.2 µM.
